From PubChem
Shown are actives, neighbours in structure and some others; about 2.2% of the full set was active somewhere.
IMP-1 inhibitor: blocks Pseudomonas aeruginosa IMP-1 metallo-beta-lactamase; purified IMP-1, nitrocefin hydrolysis, epi-absorbance fluorescence; inhibition, % at 5.6 µM; 290,000 tested, 0.45% active;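 active = inhibition above the mean plus 3 SD of all compounds in the same screening run, cut at about 4.5% in these data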
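Assay system: purified recombinant IMP-1 beta-lactamase. Input: IMP-1 0.2 nM before substrate addition. Buffer or medium: Zinc- and detergent-supplemented HEPES buffer, pH 7.1. Schedule: 25 °C, 15 min preincubation, 25 min reaction. Signal: Epi-absorbance fluorescence, 480 nm excitation, 530 nm emission. Evaluation: percent inhibition from optical density relative to buffer-blank wells.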
EBV gp42 block: inhibitors of Epstein-Barr virus glycoprotein 42; Q1HVG2; Fluorescence polarization binding assay, mP read-out; inhibition, % (tested at 21.74 µM); 220,000 tested, 0.42% active; AID 1085; in the data active = inhibition above about 50%
MEX-5 binding: C. elegans MEX-5 TCR-2 RNA binding activity. MEX-5/FITC-TCR2 RNA binding, fluorescence polarization; active compounds read low. Q9XUB2. activity score (negative = inhibition of binding), % at 10 µM. 300,000 tested, 0.38% active;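 active = inhibition past about -25% in most replicates, and total fluorescence under double the plate's negative control median, limit read from the data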
Target sequence (Q9XUB2 whole entry, looked up): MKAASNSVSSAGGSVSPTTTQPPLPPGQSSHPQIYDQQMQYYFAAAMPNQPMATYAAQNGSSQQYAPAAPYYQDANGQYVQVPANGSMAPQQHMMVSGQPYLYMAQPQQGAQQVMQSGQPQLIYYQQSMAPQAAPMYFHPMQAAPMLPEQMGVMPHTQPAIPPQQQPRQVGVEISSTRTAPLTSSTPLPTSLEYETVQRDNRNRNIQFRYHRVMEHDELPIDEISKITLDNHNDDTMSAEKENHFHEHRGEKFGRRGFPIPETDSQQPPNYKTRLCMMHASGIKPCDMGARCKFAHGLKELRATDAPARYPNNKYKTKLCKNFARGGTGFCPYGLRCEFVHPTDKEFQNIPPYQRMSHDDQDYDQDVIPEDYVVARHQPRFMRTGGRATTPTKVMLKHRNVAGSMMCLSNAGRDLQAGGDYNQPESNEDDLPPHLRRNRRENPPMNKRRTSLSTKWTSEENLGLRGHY
VIM-2 inhibitor: blocks Pseudomonas aeruginosa VIM-2 metallo-beta-lactamase | purified VIM-2, nitrocefin hydrolysis, epi-absorbance fluorescence | inhibition, % at 5.6 µM | 290,000 tested, 0.89% active | AID 1527;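 active = inhibition above the mean of all tested compounds plus 3 SD, cutoff set per screening run, cut at about 7.5% in these data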;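 also: red hydrolysis product quenches plate fluorescence so inhibitors raise well fluorescence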
BCLXL inh: Bcl-xL (human) inhibition; inhibition, % at 10.9 µM; GST-Bcl-xL / FITC-Bim BH3 peptide fluorescence polarization; 320,000 tested, 0.7% active;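 active = inhibition above the mean of all tested compounds plus 3 SD, cutoff set per campaign, cut at about 30% in these data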;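 also: inhibitors lower millipolarization by displacing the labeled peptide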
Target sequence (Q07817 whole entry, looked up): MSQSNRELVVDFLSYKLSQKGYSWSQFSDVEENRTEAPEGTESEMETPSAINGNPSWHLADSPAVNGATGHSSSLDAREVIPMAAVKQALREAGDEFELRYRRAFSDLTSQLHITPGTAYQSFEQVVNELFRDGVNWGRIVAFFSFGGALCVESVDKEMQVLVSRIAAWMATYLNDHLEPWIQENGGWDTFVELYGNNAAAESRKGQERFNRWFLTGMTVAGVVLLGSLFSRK
GLD-1 RNA inh: GLD-1-TGE RNA interaction inhibition (C. elegans); inhibition, % at 5.96 µM; 320,000 tested, 0.44% active; AID 2280; Q17339; purified GLD-1 + fluorescein TGE RNA, fluorescence polarization;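 active = percent inhibition above a per-plate cutoff, the plate mean of test compounds plus 3 SD, cut at about 30% in these data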
Of the large screens only hits and unclear results are named; the others gave an inactive call.

O/C(=C\c1nc2ccccc2[nH]1)c1cccs1	none (no result: EBV gp42 block)
CCC(=O)Oc1ccc2c(c1)O/C(=C\c1ccco1)C2=O	BCLXL inh 112, GLD-1 RNA inh 89
CC1(C)Cc2ccccc2C(NNC(=O)c2cccnc2)=N1	none
CCC1CCCCN1CCCNC(=O)c1ccc(CS(=O)(=O)c2ccccc2C)o1 (stereo not drawn)	none (no result: EBV gp42 block)
CC1=Nc2ccccc2/C1=C\c1nc(-c2ccc(F)cc2)oc1O	EBV gp42 block 138, MEX-5 binding -36, BCLXL inh active, GLD-1 RNA inh 172
CCOC(=O)C1=C(C)OC(N)=C(C#N)C1c1cc2ccccc2nc1N1CCCCC1 (stereo not drawn)	BCLXL inh 31.2
CCC1c2ccc(C)n2CCN1C(=O)Nc1cc(Cl)ccc1OC (stereo not drawn)	BCLXL inh 56, GLD-1 RNA inh 38
CN(C)CCCN(C(=O)c1ccc([N+](=O)[O-])o1)c1nc2cc3c(cc2s1)OCO3	none (no result: EBV gp42 block)
Cc1ccc(Cl)cc1Nc1nc(-c2sc(NC(=O)c3cccc(Cl)c3)nc2C)cs1	none
CCCC1c2ccc(C)n2CCN1C(=O)Nc1ccccc1Cl (stereo not drawn)	BCLXL inh 41
CSc1ccc(C2NC(=O)c3c(sc4c3CCN(C)C4)N2)cc1 (stereo not drawn)	none
CCOc1cc(/C=C2/NC(=O)N(CC(=O)OC)C2=O)ccc1OC	none
O=S(=O)(c1ccc(-c2ccon2)s1)N1CCN(c2ccccn2)CC1	IMP-1 inhibitor 79
C=CCn1c(=O)/c(=C\c2ccsc2)s/c1=C(/C#N)C(=O)NCCN1CCOCC1	MEX-5 binding -45.7
CN1CCN(C(=O)c2cc(Br)cn2C)CC1	none (no result: EBV gp42 block)
CC(C)(C)c1ccc(C(=O)Nc2cccc3ncccc23)cc1	MEX-5 binding -74, BCLXL inh 81, GLD-1 RNA inh 64 (no result: EBV gp42 block)
CCCn1c(/N=C/c2ccccc2O)nc2ccccc21	none
COc1ccc(OC)c(C2=C/C(=C/c3ccccn3)C(=O)O2)c1	MEX-5 binding -42, BCLXL inh 31
Cc1nc2ccccc2c2oc(C(=O)Nc3ccc4c(c3)OCCO4)cc12	MEX-5 binding -28
COCCNc1nc(-c2cc(C)n(CCc3ccc(OC)cc3)c2C)cs1	BCLXL inh 32.6
O=C(NCc1ccco1)Nc1ccc(OC(F)(F)F)cc1	BCLXL inh 30
COc1ccccc1CNS(=O)(=O)c1ccc2c(c1)CC(C)N2C(=O)C1CCC1 (stereo not drawn)	none (no result: EBV gp42 block)
O=C(Nc1ccc2nc3ccccc3nc2c1)c1ccc(Br)cc1	none
O=C(O)/C=C/C(=O)Nc1ccc(N2CCOCC2)nc1N1CCOCC1	BCLXL inh 38.5
CCn1cc(C(=O)NCc2ccccn2)c(=O)c2cc(S(=O)(=O)N3CCCCC3)ccc21	EBV gp42 block 111, MEX-5 binding -72 (no result: BCLXL inh, GLD-1 RNA inh)
O=C(NC1CCCC1)c1cnn2c(C(F)(F)F)cc(-c3ccco3)nc12	VIM-2 inhibitor 17
CCN(CC)c1ccc2cc(NC(=O)CCC(=O)O)c(=O)oc2c1	EBV gp42 block 73.9, MEX-5 binding -68.0, BCLXL inh 103.3, GLD-1 RNA inh 75.3
FC(F)(F)c1cc(Cl)c2nnc(-c3ccccn3)n2c1	VIM-2 inhibitor 8.1 (no result: EBV gp42 block)
COc1ccc(Cl)cc1NC(=O)N1CCC(C)CC1	none
CCn1c2ccc(C)cc2c2nnc(SCCN3CCOCC3)nc21	VIM-2 inhibitor 11
COc1ccc(-c2cc(C(F)(F)F)n3ncc(C(=O)NCc4ccco4)c3n2)cc1	VIM-2 inhibitor 8.2
Oc1[nH]c(N=C2N=c3ccccc3=N2)c2ccccc12	MEX-5 binding -38
CCc1c(C)c2cc(Cl)c(O)c(CN(C)C)c2oc1=O	IMP-1 inhibitor 7.6
CCOc1ccc(N=Nc2c(=O)[nH]n3c(=O)cc(C)[nH]c23)cc1	MEX-5 binding -51
CCOC(=O)CNc1c(-c2ccccc2)nc2ccc(Cl)cn12	none
CC(OC(=O)C1CC1)C(=O)Nc1cc(Cl)cc(Cl)c1 (stereo not drawn)	none (no result: IMP-1 inhibitor, EBV gp42 block, MEX-5 binding, VIM-2 inhibitor, BCLXL inh)
CNC(=O)c1c(NC(=O)c2cccc(N3C(=O)CCC3=O)c2)sc2c1CCC2	none
COc1cccc(-c2ncc3ccccc3c2COC(=O)c2ccc(C(F)(F)F)cc2)c1	none (no result: IMP-1 inhibitor, EBV gp42 block, MEX-5 binding, VIM-2 inhibitor)
O=C(C1CCN(Cc2ccc(F)cc2)CC1)N1CCN(C/C=C/c2ccccc2)CC1	none
COc1cccc2c1cc1c(=O)n(CC(=O)NCCCN3CCN(C)CC3)nc(C)n12	VIM-2 inhibitor 10 (no result: EBV gp42 block)
Cc1cc2nc(/C=C/c3nc4cc(C)c(C)cc4[nH]3)[nH]c2cc1C	none
Cc1nc2ccccc2c2oc(C(=O)N3CCC(N4CCCCC4)CC3)cc12	VIM-2 inhibitor 60 (no result: MEX-5 binding)
COc1ccccc1N1CCN(S(=O)(=O)c2cn(C)c(=O)n(C)c2=O)CC1	BCLXL inh 47
Cc1ccc(CN(C)C(=O)CC2C(=O)NCCN2CC2CCCCC2)cc1 (stereo not drawn)	MEX-5 binding -48
Cc1ccc(C(=O)N2CCN(C(=O)c3ccccc3)C2c2ccc(N(C)C)cc2)cc1 (stereo not drawn)	none
COc1cccc(N=Cc2ccc(O)cc2O)c1	BCLXL inh 43
CCOc1cccc(C2C(C(=O)c3ccc(C)o3)=C(O)C(=O)N2c2nccs2)c1 (stereo not drawn)	EBV gp42 block 172, MEX-5 binding -71, BCLXL inh 121, GLD-1 RNA inh 143
COc1ccc(C(=O)N2CCCC(Nc3ccc(F)cc3)C2)c(OC)c1 (stereo not drawn)	none (no result: EBV gp42 block)
Cc1cnc(C(=O)OCC(=O)N(C(C)C)C(C)C)cn1	IMP-1 inhibitor 5.4
O=C(O)Cn1cc(/C=C2/SC(=O)N(CC(=O)N3CCCCCC3)C2=O)c2ccccc21	none
Nc1ccc(-c2nc3ccc(C(=O)O)cc3s2)cc1	EBV gp42 block 99
Cc1cc(C)cc(NC2=CC(=O)CC(c3ccco3)C2)c1 (stereo not drawn)	none
CCc1ccccc1NC1=NCC(=O)N1Cc1ccc(OC)cc1	none
O=C(c1sc2cccc(Cl)c2c1Cl)N1CCN(CCc2ccccn2)CC1	none (no result: EBV gp42 block)
O=C(Cn1cncc1-c1ccc([N+](=O)[O-])cc1)Nc1ccccc1F	GLD-1 RNA inh 33
CCOC(=O)c1c(C)n(C)c2ccc(OCC(O)CN3CCCCCC3)cc12 (stereo not drawn)	none
Cc1ccc(Nc2cc(C)nn2-c2nc(C)cc(C)n2)cc1	VIM-2 inhibitor 7.8
COc1ccc(S(=O)(=O)Nc2ccc(F)c(F)c2)cc1Cl	IMP-1 inhibitor 4.6
CCOCCn1c(SC(C)C(C)=O)nc2c1c(=O)[nH]c(=O)n2C (stereo not drawn)	none
C/C(=N\Nc1ccc(Cl)c(C(=O)O)c1)c1ccc[nH]1	MEX-5 binding -38
c1nc(N2CCOCC2)c2sc3nc(N4CCOCC4)c4c(c3c2n1)CCCC4	none (no result: EBV gp42 block, MEX-5 binding, BCLXL inh, GLD-1 RNA inh)
Cc1nc2ccccc2c2oc(C(=O)NCCN3CCCCC3C)cc12 (stereo not drawn)	VIM-2 inhibitor 11
CC1(C)CC(=O)C=C(NNC(=O)c2cccnc2)C1	GLD-1 RNA inh 81
